Most compounds without a hit are left out; they make up all but 4.7% or so of the library.
Mdm2-MdmX inh – disrupts the human Mdm2-MdmX interaction; O15151+Q00987; SaOS-2 split-luciferase Mdm2/MdmX complementation, luminescence; inhibition, % at 8 µM; 330,000 compounds, 3% hits; AID 485346;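 active means inhibition of at least 50% at 8 µM in the primary screen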
697 NFkB inh – lowers PMA/ionomycin-induced NF-kB signal in 697 B cells; 697 B-cell NF-kB luciferase reporter, 16 h; inhibition, % at 4 µM; 330,000 compounds, 0.33% hits; AID 435022; in the data active means inhibition above about 35%
aSyn UTR inh – MLPCN primary screen, SNCA 5' untranslated region | alpha-synuclein 5'UTR reporter, inhibitor activity | inhibition, % (tested at 7.5 µM) | 300,000 compounds, 0.82% hits; in the data active means inhibition above about 60%; inconclusive means no clear call, values can overlap the other calls;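 further: H4 neuroglioblastoma cells stably carrying SNCA 5'UTR luciferase fusion; 0% = DMSO wells and 100% = positive control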
Jurkat NFkB inh – lowers PMA/ionomycin-induced NF-kB signal in Jurkat cells. PMA/ionomycin-induced NF-kB luciferase reporter, luminescence. inhibition, % at 4 µM. 330,000 compounds, 0.53% hits. AID 435003; in the data active means inhibition above about 50%
VIM-2 inhibitor – blocks Pseudomonas aeruginosa VIM-2 metallo-beta-lactamase. purified VIM-2, nitrocefin hydrolysis, epi-absorbance fluorescence. inhibition, % at 5.6 µM. 290,000 compounds, 0.89% hits;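 active means inhibition above the mean of all tested compounds plus 3 SD, cutoff set per screening run, cut at about 7.5% in these data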;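 further: red hydrolysis product quenches plate fluorescence so inhibitors raise well fluorescence; 0% = enzyme with DMSO and 100% = DMSO without enzyme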
IMP-1 inh – inhibitors of Pseudomonas aeruginosa IMP-1 metallo-beta-lactamase | 290,000 compounds, 0.45% hits | AID 1556 | inhibition, % at 5.6 µM | purified IMP-1, nitrocefin hydrolysis, epi-absorbance fluorescence;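 active means inhibition above the mean plus 3 SD of all compounds in the same screening run, cut at about 4.5% in these data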;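 further: 0% = IMP-1 with DMSO and 100% = DMSO wells lacking enzyme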
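Assay system: purified IMP-1; Quantity: IMP-1 0.2 nM before substrate addition; Medium: HEPES buffer pH 7.1 with ZnSO4 and Brij 35; Incubation: 15 min enzyme–compound preincubation, then 25 min nitrocefin reaction, 25 °C; Signal: fluorescence quenching readout, ex 480/em 530 nm; Controls: DMSO with and without IMP-1; Repeats: singlicate testing.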
Mdm2 MdmX conf – human Mdm2/MdmX binding inhibition, confirmed; shares compounds with Mdm2-MdmX inh; luminescent assay; 10,000 compounds, 55% hits; AID 489028; inhibition, % at 8 µM; in the data active means inhibition above about 40%
Full FLuc ctr – inhibits full-length luciferase, flagging false Mdm2/MdmX hits | shares compounds with Mdm2-MdmX inh | SaOS-2 full-length luciferase counterscreen, luminescence | inhibition, % at 8 µM | 6,200 compounds, 77% hits | AID 504607;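 active means mean inhibition at 8 µM reaching about 37%, which flags the compound as non-specific, limit read from the data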;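 further: p53-null SaOS-2 cells with luciferase driven by a doxycycline-inducible promoter; compound on cells about two nights before reading with doxycycline added after day one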
* marks the source's active call; other numbers are inactive results; ? = inconclusive; · = no result shown.

SMILES	Mdm2-MdmX inh	697 NFkB inh	aSyn UTR inh	Jurkat NFkB inh	VIM-2 inhibitor	IMP-1 inh	Mdm2 MdmX conf	Full FLuc ctr
Cc1c(-c2ccccc2)oc2c(C(=O)N3CCN(c4ccc([N+](=O)[O-])cc4)CC3)cccc2c1=O	67*	-23	21	2	-1	-2	77*	51*
O=C1c2ccccc2C2=Nc3ccccc3SC(c3ccc(Cl)cc3)C12 (configuration not stated)	87*	-21	-25	19	0	-3	47*	78*
O=C(O)c1ccc(NS(=O)(=O)c2ccc(Cl)c(C(=O)Nc3ccccc3[N+](=O)[O-])c2)cc1	14	3	-10	12	-1	-2	·	·
CCOC(=O)CNC(=O)CSc1ccc2nnc(-c3ccc(F)cc3)n2n1	12	-12	7	-24	-2	-4	·	·
NC(N)=N/N=C/c1ccc(OCc2ccc(Cl)cc2)cc1	98*	-133	-66	34	1	-1	32	·
CC(C)c1cc(C(=O)N2CCCC(N3CCN(c4ccc(F)cc4)CC3)C2)n(C)n1 (configuration not stated)	-9	-29	-13	12	-2	-2	·	·
C#CCn1c(=NC(=O)c2cccs2)sc2cccc(OCC)c21	64*	-5	22	-4	-4	-3	-4	·
COc1cc2c(cc1NC(=O)COc1ccc3ccccc3c1)oc1ccccc12	62*	-2	4	0	-1	-2	24	·
O=C(Nc1ccccc1N1CCCCC1)c1ccc([N+](=O)[O-])o1	29	-2	·	17	·	·	·	·
Cc1cccc(/C(N)=N/OC(=O)c2ccoc2C)c1	94*	-112	-116	-72	-1	0	47*	167*
CC(C)CN(C#N)c1nc(N2CCOCC2)nc(N2CCOCC2)n1	51*	19	20	-8	0	-4	38	70*
COCCN1Cc2cccc(C(=O)Nc3cccc(-c4nc5ccccc5[nH]4)c3)c2C1=O	55*	-24	-80	8	1	-2	51*	90*
O=C(NNC(=O)c1cc2cc3ccccc3nc2s1)c1cccc(Cl)c1	57*	-13	-11	-14	-3	0	36	109*
Cc1cc([N+](=O)[O-])ccc1NC(=O)c1cc2ccccc2o1	-16	-36	-115	-53	-4	-3	·	·
Cc1ccc(C(C)C)c(OC/C(O)=C(\C#N)c2nc3ccccc3[nH]2)c1	59*	-10	-1	7	-1	-4	32	·
O=C(NCC1CCCO1)c1cccc2c1C(=O)c1ccc(N3CCC(Cc4ccccc4)CC3)cc1S2(=O)=O (configuration not stated)	54*	-59	·	3	·	·	19	·
Cc1ccsc1-c1nc(C(N)=O)c2[nH]c(=O)n(-c3ccc(Cl)cc3)c2n1	97*	3	-14	6	2	-2	12	·
CC(=O)Oc1c(C)cc(Cl)cc1C(=O)Nc1ccc([N+](=O)[O-])cc1Cl	99*	-127	30	-28	-2	1	81*	28
CCOc1cccc2sc(N(CCCN(C)C)C(=O)Cc3ccccc3)nc12	30	8	9	2	-2	-2	·	·
CCOc1ccccc1N1CCN(C(=O)c2cc(-c3cc(OC)ccc3OC)nc3ccccc23)CC1	73*	14	1	3	0	1	46*	62*
O=[N+]([O-])c1ccc(-c2ccc(/C=N/Nc3nc(N4CCCC4)nc(N4CCCC4)n3)o2)cc1	93*	5	-13	8	-1	-1	67*	49*
CCc1nccn1C(=O)c1cnn2c(C(F)F)cc(-c3ccc(C)cc3)nc12	61*	13	-11	19	0	-3	19	·
COCCN(C(=O)CSc1nnc(-c2ccccc2F)n1C)c1c(N)n(Cc2ccccc2)c(=O)[nH]c1=O	29	11	7	-13	1	-2	·	·
CCC(C)(C)NC(=O)C(c1ccc(C)cc1)N(CC1CCCO1)C(=O)CCC(=O)Nc1ccccn1 (configuration not stated)	-1	5	0	2	-2	-4	·	·
O=C(NCc1cc(C(F)(F)F)ccc1Cl)c1cccc2c1C(=O)c1ccc(Cl)cc1S2(=O)=O	54*	10	·	17	·	·	1	·
SMILES	Mdm2-MdmX inh	697 NFkB inh	aSyn UTR inh	Jurkat NFkB inh	VIM-2 inhibitor	IMP-1 inh	Mdm2 MdmX conf	Full FLuc ctr
O=C(c1cnn2c(C(F)(F)F)cc(-c3cccs3)nc12)N1CCN(C(c2ccccc2)c2ccccc2)CC1	62*	7	35	17	-3	-4	59*	68*
COc1ccc(NC(=O)C2=CC(c3cccs3)=NS(=O)(=O)N2C)cc1	55*	-3	23	4	-2	-2	31	·
COc1cc(-c2cccc([C@H]3[C@@H]4C=CC[C@@H](C)[C@@H]4C(=O)N3Cc3ccccc3)c2)cc(OC)c1OC	83*	1	·	·	·	·	35	·
CC1(C)N=C(SCC(=O)Nc2ccc(Cl)cc2)C(c2ccc(Cl)cc2)=N1	56*	-20	-1	-3	-1	-1	13	·
COc1cc(NC(=O)c2cccs2)c(C(=O)OCC(=O)NCc2ccccc2)cc1OC	58*	-3	-17	-5	-2	-2	16	·
O=C(CC(=O)NC1CCCCC1)N/N=C/c1ccccc1[N+](=O)[O-]	0	-5	-44	-29	-3	-2	·	·
COc1ccc(-c2nnc(Nc3nc4c(OC)cccc4s3)o2)c(OC)c1	68*	-50	20	26	-3	-4	58*	48*
COc1ccc2[nH]c3c4c(ccc3c2c1)C(=O)C=CC4=O	75*	-71	·	45	3	-1	80*	2
Cn1cnnc1SCC(=O)Nc1ccc(S(N)(=O)=O)cc1	8	8	3	2	0	-1	·	·
Cc1cc(N2CCN(c3ccccc3)CC2)nc(NCc2ccccc2)n1	76*	-70	-20	6	-1	-1	33	·
COC(=O)[C@@]12CCCN1[C@H](c1ccc(-c3cccc(Cl)c3)c(OC)c1)[C@H]1C(=O)N(C)C(=O)[C@H]12	26	-8	27	6	·	·	·	·
COc1ccc(/C=N/NC(=O)c2cc(C)oc2C)cc1OCc1ccccc1	62*	34	6	20	-3	-2	8	·
CC(=O)Nc1ccc(NC(=O)Nc2ccc3c(c2)N(C)C(=O)CS3)cc1	40	7	-7	6	2	2	·	·
CC(C)c1ccc(NC(=O)CSc2ncccc2C(=O)Oc2cccc([N+](=O)[O-])c2)cc1	-16	-128	-115	-51	-2	-3	·	·
Cn1c(CN2CCN(S(C)(=O)=O)CC2)nc2cc([N+](=O)[O-])ccc21	7	16	14	-6	-3	-3	·	·
COc1ccc2nc(N/C(N)=N/C(=S)Nc3ccccc3)nc(C)c2c1	26	-81	6	-54	-2	-1	·	·
Cc1cc(Nc2ccc(F)c(Cl)c2)n2ncnc2n1	14	-9	0	-13	2	-3	·	·
COc1ccc(OC)c(C2=Nn3c(nnc3-c3cc(C)[nH]n3)SC2)c1	19	-9	18	-9	2	-2	·	·
